In the library only some 3.8% were active in any assay of this set; here they are far more common.
SIRT5 inh: sirtuin-5 (human) deacylase inhibition; AID 652115; 1.1% of 330,000 active; inhibition, % at 15 µM; Purified SirT5, succinyl-peptide AMC, trypsin-coupled fluorescence; Q9NXA8; in the data active = inhibition above about 15%
Target sequence (Q9NXA8 whole entry, looked up): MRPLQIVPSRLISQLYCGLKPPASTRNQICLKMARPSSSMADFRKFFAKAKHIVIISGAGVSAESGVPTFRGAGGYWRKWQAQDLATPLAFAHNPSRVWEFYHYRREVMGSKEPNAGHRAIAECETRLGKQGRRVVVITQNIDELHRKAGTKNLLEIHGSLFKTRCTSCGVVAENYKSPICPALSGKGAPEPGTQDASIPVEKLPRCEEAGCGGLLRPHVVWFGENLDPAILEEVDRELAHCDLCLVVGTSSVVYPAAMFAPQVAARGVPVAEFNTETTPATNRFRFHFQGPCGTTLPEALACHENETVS
FN deposit inh: fibronectin deposition inhibition; AH1F fibroblasts, Alexa488-fibronectin deposition fluorescence, overnight; inhibition, % at 12.6 µM; 0.086% of 350,000 active; AID 743247;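 active = mean inhibition across replicates of 30% or more, regardless of how many single replicates reach that level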;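 also: positive control wells lacked labelled fibronectin entirely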
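Assay system: AH1F fibroblast monolayer, labelled fibronectin deposition. Amount: 10000 cells per well. Also added: labelled fibronectin 24 nM. Compound: single-point pinned compound. Incubation: cell attachment 1 h, compound and FN exposure overnight. Detection: fluorescence after three HBSS washes, excitation 485 nm, emission 525 nm. Read-out: inhibition of fibronectin deposition signal.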
FGF22 binding: FGF22 (human) thermal shift binding | 1.5% of 340,000 active | recombinant FGF22 thermal shift, SYPRO orange fluorescence; percent of sucrose octasulfate shift, DMSO zero | activity (Tm shift, normalised), % at 9.99 µM | Q9HCT0 | AID 651658;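 active = mean Tm shift, scaled 0 neutral to 100 positive control, at about 1.3% or above, every replicate too, limit read from the data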
Target sequence (Q9HCT0 whole entry, looked up): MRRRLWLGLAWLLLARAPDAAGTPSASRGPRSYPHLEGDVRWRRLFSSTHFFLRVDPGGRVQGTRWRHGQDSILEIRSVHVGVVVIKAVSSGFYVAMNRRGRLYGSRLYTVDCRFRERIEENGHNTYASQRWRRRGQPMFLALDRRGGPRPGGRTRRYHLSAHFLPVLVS
XiGFP reactiv: reactivates the inactive X chromosome in mouse fibroblasts. 0.055% of 360,000 active. activation, % at 7.58 µM. XiGFP mouse fibroblasts, % GFP-positive cells imaging, 3 d; cells co-treated with 5-aza-dC sensitizer; scaled so ellipticine positive control = 100%;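 active = mean normalized replicate activation at least 10% and every replicate at or above 10%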;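 also: 0% = median of on-plate neutral control wells and 100% = ellipticine 6 µM median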
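Material: SV40-immortalized XiGFP fibroblast cells, line 68-5-11 | Buffer or medium: DMEM containing 5-aza-dC | Dosing: One concentration, pinned | Times: 3 d treatment, 15 min room-temperature fixation | Controls: Ellipticine 6 µM positive control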
ARNT-TACC3 inh: disrupts binding between human ARNT and TACC3. AID 623870. AlphaScreen His-ARNT PAS-B/GST-TACC3 binding, luminescence; TACC3 fragment carries E629A point mutation. inhibition, % at 9.99 µM. 0.66% of 390,000 active;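 active = mean inhibition of replicates at least 50% and at least half of replicates each reaching 50%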;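 also: 0% = complete ARNT plus TACC3 wells and 100% = ARNT alone without TACC3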
DENV2 CPE rescue: inhibitors of DENV2 cytopathic effect | 1.7% of 350,000 active | DENV2-infected cells, cytopathic effect rescue, plate reader | CPE inhibition, % at 9.99 µM; in the data active = CPE inhibition above about 20%, passing the limit was not always enough; tested in BHK-21 cells;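 also: 0% = median of neutral control wells and 100% = median of positive control wells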
Starred values were filed as active, the others as inactive; ? = inconclusive; nt = not tested or not shown.

SMILES	SIRT5 inh	FN deposit inh	FGF22 binding	XiGFP reactiv	ARNT-TACC3 inh	DENV2 CPE rescue
O=C1OCCOC2CCCc3oc(C4=CCCCC4)c1c32 (stereo not given)	33*	4	0	0	nt	?
O=C(C[C@H]1CC[C@H]2[C@@H](COC[C@@H](O)CN2C(=O)Nc2cc(Cl)cc(Cl)c2)O1)N1CCCCC1	-6	-10	0	0	4	30*
COc1cccc(-c2ccc([C@H]3[C@H]4CN(CC5CCOCC5)CCCCN4[C@H]3CO)cc2)c1	-1	nt	0	nt	17	-6
O=C(Nc1ccc2c(c1)[C@@H]1C[C@@H](CC(=O)N3CCOCC3)O[C@@H](CO)[C@@H]1O2)C1CCC1	nt	1	0	0	-2	-5
O=C(Nc1cccc(Cl)c1)N1C[C@@H]2[C@H](c3ccccc31)[C@H](CO)N2Cc1ccccc1Cl	0	nt	0	0	0	9
C[C@@H]1COC(=O)[C@H](Cc2ccc(F)cc2)C/C=C\C[C@@H](CC(=O)N[C@H](CO)Cc2ccccc2)C(=O)N1	nt	6	0	0	-2	41*
Cc1cc(=O)oc2cc(OCC(=O)N/N=C/c3ccccc3O)ccc12	-8	4	0	0	-4	1
CN(C)CC(=O)N[C@H]1CC[C@H](CCn2cc(CN(C)C)nn2)O[C@H]1CO	1	-8	0	0	nt	1
Cc1ccc(S(=O)(=O)N(C)C[C@H]2Oc3ccc(NC(=O)NC4CCCCC4)cc3C(=O)N([C@@H](C)CO)C[C@H]2C)cc1	5	nt	0	0	7	-6
Cc1nnc(SCC(=O)NCc2ccc3c(c2)OCO3)n1C	-7	17	43*	0	-4	2
Cc1ccc(-n2c(SCC(=O)N3CCCc4ccccc43)nnc2-c2cccnc2)c(C)c1	-1	-8	43*	0	-2	5
Cc1cc(C)cc(NC(=S)Nc2ccc(Cl)c(Cl)c2)c1	nt	-8	1	0	30	-3
COc1ccc2c3c([nH]c2c1)[C@H](CO)N(C(=O)Nc1c(C)noc1C)CC31CN(CC2CC2)C1	nt	nt	nt	0	nt	nt
CCCNC(=O)C[C@H]1C[C@H]2c3cc(N(C)C)ccc3O[C@H]2[C@@H](CO)O1	0	8	nt	0	nt	-7
COc1ccc(S(=O)(=O)N(C)C[C@H]2OCCCC[C@@H](C)Oc3ccc(NC(=O)Nc4ccc(C(F)(F)F)cc4)cc3C(=O)N([C@@H](C)CO)C[C@H]2C)cc1	8	-8	-1	0	0	9
Cn1nnnc1Sc1ncnc2scc(-c3ccc4c(c3)OCO4)c12	nt	26	0	0	47*	-2
COc1cc(C2C(C#N)=C(N)Oc3c2ccc2ccccc32)ccc1OCC(=O)Nc1ccc(C)cc1 (stereo not given)	20*	-3	0	1	8	-3
O=C(c1ccc2c(c1)OCO2)N1CC(=O)N2[C@H](CO)[C@H](c3ccc(C#CCC4CCCC4)cc3)[C@@H]2C1	26*	nt	-1	0	nt	2
CC(C)OCCCn1c(SCC(=O)N2CCCC2=O)nc2ccccc2c1=O	-2	nt	0	0	4	-7
O=C(Cc1ccccc1[N+](=O)[O-])NCc1ccco1	1	7	44*	0	6	-7
N#Cc1ccc(-c2ccc3c(c2)[C@H]2[C@H](CCN2S(=O)(=O)c2ccccc2F)[C@H](CO)N3)cc1	nt	15	0	0	-36	-25
CN(C(=O)c1cccc(NC(=O)Cc2ccc(NC(=O)C3CCN(C(=O)C4CCCCC4)CC3)cc2)c1)C1CCCCC1	25*	-1	0	0	0	1
COc1ccc(CN(C)C[C@@H]2Oc3ccc(NC(=O)Nc4c(C)noc4C)cc3C(=O)N([C@@H](C)CO)C[C@H]2C)cc1	0	1	nt	-1	-7	9
COc1ccccc1NC(=O)N1CC(=O)N2[C@@H](CO)[C@H](c3ccc(C#CC(C)C)cc3)[C@@H]2C1	-1	-13	0	0	nt	-6
COCC(=O)N1C[C@H](C)[C@H](OC)CN(C)C(=O)c2cc(NC(=O)c3ccc(OC)cc3)ccc2OC[C@H]1C	4	-6	0	1	-2	-3
SMILES	SIRT5 inh	FN deposit inh	FGF22 binding	XiGFP reactiv	ARNT-TACC3 inh	DENV2 CPE rescue
C[C@@H]1CCCCO[C@@H](CN(C)C(=O)NC2CCCCC2)[C@H](C)CN([C@H](C)CO)C(=O)c2cc(NC(=O)Nc3ccc(F)cc3)ccc2O1	-1	2	1	1	14	-5
CC(=O)Nc1ccc(N2C(=O)CSC2c2cccc([N+](=O)[O-])c2)cc1 (stereo not given)	-1	4	44*	0	1	-8
COc1ccc2oc(=N)c(C(=O)Nc3ccc(C)cc3)cc2c1	0	-5	0	0	0	-4
CCC(N=c1cc(-c2ccc(OC)c(OC)c2)oc2ccc(C)cc12)C(=O)O (stereo not given)	3	8	42	0	-2	22*
C[C@H]1CN([C@@H](C)CO)C(=O)c2cccc(NS(C)(=O)=O)c2O[C@@H]1CN(C)C(=O)Nc1ccc2c(c1)OCO2	4	nt	0	0	2	-8
O=C(NCC1CCCCC1)[C@H]1[C@H](CO)[C@H]2Cn3c(ccc(-c4ccc(F)cc4)c3=O)[C@@H]1N2	-3	5	0	1	2	-4
C[C@@H]1CN([C@@H](C)CO)C(=O)c2cc(NS(=O)(=O)c3cn(C)cn3)ccc2O[C@@H](C)CCCCO[C@H]1CN(C)Cc1ccncc1	0	nt	0	0	0	70*
C[C@H]1CN([C@@H](C)CO)C(=O)c2ccccc2-c2ccccc2CO[C@H]1CN(C)Cc1ccc(C(F)(F)F)cc1	8	-15	nt	0	nt	50*
Cc1noc(C)c1C(=O)N(C)C[C@@H]1OCc2ccccc2-c2c(n(C)c3ccccc23)C(=O)N([C@H](C)CO)C[C@H]1C	17*	5	0	0	nt	-5
CCc1sc(C(=O)Nc2nc(-c3ccccn3)cs2)cc1C	nt	nt	nt	nt	63*	nt
C[C@@H]1CN([C@@H](C)CO)C(=O)c2cccc(NC(=O)CCCCCC(=O)Nc3ccccc3N)c2O[C@@H]1CN(C)C(=O)Nc1ccc(C(F)(F)F)cc1	5	nt	0	0	nt	19
C[C@H]1CCCCO[C@@H](CN(C)CC2CCCCC2)[C@@H](C)CN([C@@H](C)CO)C(=O)c2cc(NS(=O)(=O)c3ccccc3)ccc2O1	9	nt	0	0	3	1
Cc1noc(C)c1NC(=O)Nc1ccc2c(c1)CC(=O)N([C@H](C)CO)C[C@H](C)[C@@H](CN(C)S(=O)(=O)c1c(C)noc1C)O2	nt	3	nt	0	nt	nt
Fc1ccc2nc(C3CCCCN3Cc3nc(CC4CC4)no3)[nH]c2c1 (stereo not given)	-8	-7	0	0	10	-1
C[C@H]1CN([C@@H](C)CO)C(=O)c2cc(C#CC3CCCCC3)cnc2O[C@@H]1CN(C)S(=O)(=O)c1cccc(F)c1	27*	1	0	-1	0	-1
O=C(Nc1ccccc1)c1ccc2nc(-c3ccco3)c(-c3ccco3)nc2c1	nt	0	nt	nt	47*	nt

From PubChem BioAssay
